These results are taken from ChEMBL document CHEMBL4004881, “Perfluorinated hydroxamic acids are potent and selective inhibitors of HDAC-like enzymes from Pseudomonas aeruginosa” (Bioorg Med Chem Lett, 2017).

The nature of test [1]: Inhibition of Pseudomonas aeruginosa PA1409 using Boc-Lys(trifluoroacetyl)-AMC as substrate preincubated for 30 mins followed by substrate addition measured after 60 mins by trypsin-based fluorescence assay.
The nature of test [2]: Inhibition of Pseudomonas aeruginosa PA0321 using Boc-Lys(trifluoroacetyl)-AMC as substrate preincubated for 30 mins followed by substrate addition measured after 60 mins by trypsin-based fluorescence assay.
The next test deals with Histone deacetylase 4 (Homo sapiens, UniProt P56524). The test is described as follows: Inhibition of human HDAC4 using Boc-Lys(trifluoroacetyl)-AMC as substrate preincubated for 30 mins followed by substrate addition measured after 60 mins by trypsin-based fluorescence assay.
The nature of test [3]: Inhibition of Pseudomonas aeruginosa PA3774 using Boc-Lys(trifluoroacetyl)-AMC as substrate preincubated for 30 mins followed by substrate addition measured after 60 mins by trypsin-based fluorescence assay.
The target in another test is Histone deacetylase 5 (Homo sapiens, UniProt Q9UQL6). The experiment in a line: Inhibition of human HDAC5 using Boc-Lys(trifluoroacetyl)-AMC as substrate preincubated for 30 mins followed by substrate addition measured after 60 mins by trypsin-based fluorescence assay.
A short description of test [4]: Inhibition of Bordetella HDAH using Boc-Lys(trifluoroacetyl)-AMC as substrate preincubated for 30 mins followed by substrate addition measured after 60 mins by trypsin-based fluorescence assay. The procedure, abridged:
(§1)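 Bacterial HDAH activity was measured by a fluorogenic assay in which the deacetylated substrate is converted to fluorescent dye by trypsin. Ki was calculated via Cheng-Prusoff from IC50 values, which were fitted to dose-response curves spanning 10 ligand concentrations.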

A short description of test [5]: Inhibition of Alcaligenes HDAH using Boc-Lys(trifluoroacetyl)-AMC as substrate preincubated for 30 mins followed by substrate addition measured after 60 mins by trypsin-based fluorescence assay. Put shortly: as §1

Sequence of Histone deacetylase 5 (Q9UQL6 whole entry): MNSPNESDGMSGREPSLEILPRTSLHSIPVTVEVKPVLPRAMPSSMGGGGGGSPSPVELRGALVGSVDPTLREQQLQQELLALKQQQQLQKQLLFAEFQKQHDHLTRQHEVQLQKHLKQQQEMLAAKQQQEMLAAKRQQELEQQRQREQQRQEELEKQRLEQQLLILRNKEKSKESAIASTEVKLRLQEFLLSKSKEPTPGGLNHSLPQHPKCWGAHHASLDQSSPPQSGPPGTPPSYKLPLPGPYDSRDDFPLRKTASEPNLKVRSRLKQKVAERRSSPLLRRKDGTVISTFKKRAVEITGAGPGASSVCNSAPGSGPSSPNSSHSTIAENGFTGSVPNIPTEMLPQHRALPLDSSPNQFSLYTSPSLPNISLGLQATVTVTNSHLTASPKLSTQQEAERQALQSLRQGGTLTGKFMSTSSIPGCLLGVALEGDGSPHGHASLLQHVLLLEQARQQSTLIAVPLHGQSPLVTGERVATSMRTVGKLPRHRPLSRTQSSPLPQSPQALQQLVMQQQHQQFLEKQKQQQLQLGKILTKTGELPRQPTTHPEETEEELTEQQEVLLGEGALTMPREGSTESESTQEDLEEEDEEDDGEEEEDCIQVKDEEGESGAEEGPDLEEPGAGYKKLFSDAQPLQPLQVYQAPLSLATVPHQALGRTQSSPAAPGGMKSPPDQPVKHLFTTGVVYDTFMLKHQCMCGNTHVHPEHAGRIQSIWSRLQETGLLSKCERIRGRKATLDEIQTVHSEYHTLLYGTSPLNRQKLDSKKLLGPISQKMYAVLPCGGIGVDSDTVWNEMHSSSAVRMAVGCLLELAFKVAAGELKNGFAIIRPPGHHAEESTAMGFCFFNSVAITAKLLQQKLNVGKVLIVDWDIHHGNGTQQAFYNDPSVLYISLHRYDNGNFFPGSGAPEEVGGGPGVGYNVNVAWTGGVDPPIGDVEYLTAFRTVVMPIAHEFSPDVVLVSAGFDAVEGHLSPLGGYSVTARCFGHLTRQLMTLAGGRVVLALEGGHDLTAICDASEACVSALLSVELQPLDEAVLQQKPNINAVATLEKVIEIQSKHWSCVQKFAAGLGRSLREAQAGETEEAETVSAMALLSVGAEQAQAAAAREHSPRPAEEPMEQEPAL
Sequence of Histone deacetylase 4 (P56524 whole entry): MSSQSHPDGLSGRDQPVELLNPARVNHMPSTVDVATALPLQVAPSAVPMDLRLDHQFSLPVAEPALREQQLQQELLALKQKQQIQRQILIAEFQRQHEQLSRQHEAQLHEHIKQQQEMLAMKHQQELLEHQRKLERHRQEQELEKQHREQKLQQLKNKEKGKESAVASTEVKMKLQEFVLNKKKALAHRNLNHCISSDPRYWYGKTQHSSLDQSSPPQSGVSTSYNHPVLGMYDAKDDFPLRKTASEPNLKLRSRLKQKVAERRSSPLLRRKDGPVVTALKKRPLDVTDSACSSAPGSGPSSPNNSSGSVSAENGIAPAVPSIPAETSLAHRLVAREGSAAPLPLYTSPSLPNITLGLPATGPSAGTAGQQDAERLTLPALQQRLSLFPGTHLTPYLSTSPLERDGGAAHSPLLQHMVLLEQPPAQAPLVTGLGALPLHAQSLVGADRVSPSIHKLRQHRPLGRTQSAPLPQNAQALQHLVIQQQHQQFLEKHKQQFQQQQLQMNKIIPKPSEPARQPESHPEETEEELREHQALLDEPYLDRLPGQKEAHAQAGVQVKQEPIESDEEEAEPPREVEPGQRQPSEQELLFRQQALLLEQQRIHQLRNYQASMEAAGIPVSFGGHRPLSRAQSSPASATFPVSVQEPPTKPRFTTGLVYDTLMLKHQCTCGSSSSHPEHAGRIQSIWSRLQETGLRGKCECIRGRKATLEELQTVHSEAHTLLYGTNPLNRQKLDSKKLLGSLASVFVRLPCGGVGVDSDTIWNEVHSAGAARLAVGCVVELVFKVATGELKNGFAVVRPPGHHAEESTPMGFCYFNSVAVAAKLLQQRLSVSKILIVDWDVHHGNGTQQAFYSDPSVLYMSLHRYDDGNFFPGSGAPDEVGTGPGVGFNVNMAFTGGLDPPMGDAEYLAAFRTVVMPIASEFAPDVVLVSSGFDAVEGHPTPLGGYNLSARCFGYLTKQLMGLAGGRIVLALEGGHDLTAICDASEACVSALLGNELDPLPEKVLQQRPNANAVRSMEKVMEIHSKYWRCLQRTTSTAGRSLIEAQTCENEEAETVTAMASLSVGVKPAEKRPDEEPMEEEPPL

By Ki is commonly meant a measure of affinity in units of concentration, obtained from inhibition or displacement. A higher Ki goes with a looser hold on the target. Regarding `O=C(NO)C(F)(F)C(F)(F)C(F)(F)C(F)(F)C(F)(F)C(F)(F)C(=O)Nc1ccccc1`, the Ki in test [1] is 2.6 µM; in test [2] it was 0.7 µM; at Histone deacetylase 4 it was over 50 µM; in test [3], 0.022 µM; on Histone deacetylase 5, 13 µM.
Take `Cc1ccc(NC(=O)C(F)(F)C(F)(F)C(F)(F)C(F)(F)C(F)(F)C(F)(F)C(=O)NO)cc1`: the Ki was 6.2 µM in test [1]; 2.3 µM in test [2]; over 50 µM at Histone deacetylase 4; 0.19 µM in test [3]; over 50 µM on Histone deacetylase 5.
`O=C(NO)C(F)(F)C(F)(F)C(F)(F)C(F)(F)C(F)(F)C(F)(F)C(=O)Nc1ccc(Cl)cc1`: the Ki is 5.7 µM in test [1]; 0.086 µM in test [4]; 2.1 µM in test [2]; over 50 µM at Histone deacetylase 4; 0.086 µM in test [5]; 0.17 µM in test [3]. On Histone deacetylase 5, this compound came in with a Ki of over 50 µM.
Take `CC(=O)Nc1ccc(NC(=O)C(F)(F)C(F)(F)C(F)(F)C(F)(F)C(F)(F)C(F)(F)C(=O)NO)cc1`: the Ki in test [1] is 7.6 µM; in test [2] it was 3.6 µM; at Histone deacetylase 4, over 50 µM; in test [3], 0.32 µM; at Histone deacetylase 5, over 50 µM.
Regarding `N#Cc1ccc(NC(=O)C(F)(F)C(F)(F)C(F)(F)C(F)(F)C(F)(F)C(F)(F)C(=O)NO)cc1`, the Ki in test [1] is 7.1 µM; in test [2] it was 2.8 µM; on Histone deacetylase 4, over 50 µM; in test [3], 0.32 µM; at Histone deacetylase 5, over 50 µM.
Take `O=C(NO)C(F)(F)C(F)(F)C(F)(F)C(F)(F)C(F)(F)C(F)(F)C(=O)Nc1ccc(I)cc1`: the Ki in test [1] was 4.1 µM; in test [2], 1.1 µM; at Histone deacetylase 4 it was over 50 µM; in test [3], 0.046 µM; at Histone deacetylase 5 it was over 50 µM.
`O=C(NO)C(F)(F)C(F)(F)C(F)(F)C(F)(F)C(F)(F)C(F)(F)C(=O)Nc1ccc(-c2ccccc2)cc1`: the Ki was 3.1 µM in test [1]; 1.5 µM in test [2]; over 50 µM at Histone deacetylase 4; 0.046 µM in test [3]; over 50 µM on Histone deacetylase 5.
As for `CCc1cccc(NC(=O)C(F)(F)C(F)(F)C(F)(F)C(F)(F)C(F)(F)C(F)(F)C(=O)NO)c1`, the Ki in test [1] was 6.7 µM; in test [2], 2.1 µM; at Histone deacetylase 4, over 50 µM; in test [3] it was 0.24 µM; on Histone deacetylase 5 it was over 50 µM.
For the compound `O=C(NO)C(F)(F)C(F)(F)C(F)(F)C(F)(F)C(F)(F)C(F)(F)C(=O)Nc1ccc2ccc3cccc4ccc1c2c34`, the Ki in test [1] is 16 µM; in test [2], 4.1 µM; on Histone deacetylase 4, over 50 µM; in test [3], 0.23 µM; at Histone deacetylase 5, over 50 µM.
Consider `O=C(NO)C(F)(F)C(F)(F)C(F)(F)C(F)(F)C(F)(F)C(F)(F)C(=O)Nc1nc(-c2ccccc2)cs1`, for which the Ki in test [1] was over 50 µM; in test [2], 8.5 µM; at Histone deacetylase 4, over 50 µM; in test [3], 12 µM; on Histone deacetylase 5, over 50 µM.
`O=C(NO)C(F)(F)C(F)(F)C(F)(F)C(F)(F)C(F)(F)C(F)(F)C(=O)Nc1ccc(-c2cnnn2-c2ccccc2)cc1`: the Ki in test [1] is 15 µM; in test [2] it was 22 µM; at Histone deacetylase 4, over 50 µM; in test [3], 3.1 µM; at Histone deacetylase 5, over 50 µM.
`O=C(NO)C(F)(F)C(F)(F)C(F)(F)C(F)(F)C(F)(F)C(F)(F)C(=O)Nc1cccc2ccccc12`: the Ki is 21 µM in test [1]; 7 µM in test [2]; over 50 µM at Histone deacetylase 4; 0.35 µM in test [3]; over 50 µM on Histone deacetylase 5.
In the case of `O=C(NO)C(F)(F)C(F)(F)C(F)(F)C(F)(F)C(F)(F)C(F)(F)C(=O)Nc1cccc(-c2ccccc2)c1`, the Ki in test [1] was 4.4 µM; in test [2], 1.5 µM; at Histone deacetylase 4, over 50 µM; in test [3] it was 0.1 µM; on Histone deacetylase 5, over 50 µM.
Take `O=C(NO)C(F)(F)C(F)(F)C(F)(F)C(F)(F)C(F)(F)C(F)(F)C(=O)Nc1ccc2ccccc2c1`: the Ki in test [1] was 3.8 µM; in test [2], 1.2 µM; on Histone deacetylase 4, over 50 µM; in test [3], 0.53 µM; on Histone deacetylase 5, over 50 µM.
With `O=C(NO)C(F)(F)C(F)(F)C(F)(F)C(F)(F)C(F)(F)C(F)(F)C(=O)Nc1ccccc1-c1ccccc1`, the Ki in test [1] was 17 µM; in test [2] it was 12 µM; on Histone deacetylase 4, over 50 µM; in test [3] it was 1.1 µM; on Histone deacetylase 5, over 50 µM.
Turning to `O=C(NO)C(F)(F)C(F)(F)C(F)(F)C(F)(F)C(F)(F)C(F)(F)C(=O)Nc1ccc2cc3ccccc3cc2c1`, the Ki in test [1] was over 50 µM; in test [2] it was 24 µM; at Histone deacetylase 4 it was over 50 µM; in test [3] it was 2 µM; at Histone deacetylase 5, over 50 µM.
As for `O=C(NO)C(F)(F)C(F)(F)C(F)(F)C(F)(F)C(F)(F)C(F)(F)C(=O)Nc1cc2ccccc2c2ccccc12`, the Ki in test [1] was 11 µM; in test [2] it was 6 µM; on Histone deacetylase 4, over 50 µM; in test [3] it was 0.25 µM; at Histone deacetylase 5, over 50 µM.
Regarding `O=C(NO)C(F)(F)C(F)(F)C(F)(F)C(F)(F)C(F)(F)C(F)(F)C(=O)Nc1cccc2cc3ccccc3cc12`, the Ki in test [1] was 11 µM; in test [2], 9 µM; on Histone deacetylase 4, over 50 µM; in test [3] it was 1.1 µM; at Histone deacetylase 5, over 50 µM.
For the compound `O=C(Nc1ccccc1)C(F)(F)C(F)(F)C(F)(F)C(F)(F)C(F)(F)C(F)(F)C(=O)Nc1ccccc1`, the Ki in test [1] was over 50 µM; in test [2] it was over 50 µM; at Histone deacetylase 4, over 50 µM; in test [3], 10 µM; at Histone deacetylase 5 it was over 50 µM.
Consider `O=C(NO)C(F)(F)C(F)(F)C(F)(F)C(F)(F)C(F)(F)C(F)(F)C(=O)Nc1cccc(-c2cn(-c3ccccc3)nn2)c1`, for which the Ki is over 50 µM in test [1]; over 50 µM in test [2]; over 50 µM at Histone deacetylase 4; 2.6 µM in test [3]; over 50 µM at Histone deacetylase 5.
